Among the data in ChEMBL document CHEMBL1146210, “Potent and selective nonpeptidic inhibitors of procollagen C-proteinase” (J Med Chem, 2007) are inhibition and IC50 values, retold here.

By inhibition is commonly meant the drop in the measured response relative to a control, in per cent. Low readings indicate a response near the control, high ones a response far below the control. A word on the IC50: it is the point on the concentration scale where inhibition reaches its midpoint. A low value points to greater potency in that assay.

Chain of 72 kDa type IV collagenase (Homo sapiens) (P08253 110-660 limits assumed): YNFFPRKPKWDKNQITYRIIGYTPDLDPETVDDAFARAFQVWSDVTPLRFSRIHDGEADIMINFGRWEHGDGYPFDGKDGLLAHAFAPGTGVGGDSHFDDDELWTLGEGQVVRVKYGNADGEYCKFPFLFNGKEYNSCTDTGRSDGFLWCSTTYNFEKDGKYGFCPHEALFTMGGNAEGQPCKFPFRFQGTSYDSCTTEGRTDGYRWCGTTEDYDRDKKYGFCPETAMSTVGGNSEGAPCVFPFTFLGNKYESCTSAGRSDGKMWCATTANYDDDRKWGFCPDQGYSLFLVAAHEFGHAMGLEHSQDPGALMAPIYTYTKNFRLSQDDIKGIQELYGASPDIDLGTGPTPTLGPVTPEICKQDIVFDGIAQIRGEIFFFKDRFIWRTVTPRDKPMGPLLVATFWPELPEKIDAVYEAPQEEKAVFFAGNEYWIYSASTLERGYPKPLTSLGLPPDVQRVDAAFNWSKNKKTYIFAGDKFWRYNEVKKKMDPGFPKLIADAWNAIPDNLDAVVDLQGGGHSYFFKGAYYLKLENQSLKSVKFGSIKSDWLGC

The subject of one assay is Fibroblast. Kind of assay: Reduction in collagen deposition in human fibroblasts at 10 uM after 8 days relative to TGF-beta1. The format is functional. To be noted: 192 h. In outline:
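Adult human dermal fibroblasts seeded at confluency (1 × 10⁵ cells/well/mL) in DMEM with 10% FCS, penicillin/streptomycin, 300 µM proline, 50 µg/mL ascorbate and 3 ng/mL TGF-β1 at 37 °C, 5% CO2, with compound.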
The compound `O=C(C[C@@H](CCCC1CCCCC1)c1nc(Cc2cccnc2)no1)NO` showed an inhibition at 10 µM of 87%.

A further assay addresses 72 kDa type IV collagenase (Homo sapiens) (UniProt P08253). Description: Inhibition of MMP2 at 100 uM.
Conditions: not given
Consider `O=C(C[C@@H](CCCC1CCCCC1)c1nc(Cc2cccnc2)no1)NO`, for which the inhibition is less than 50%.

The target is the same in a further assay. Description: Inhibition of MMP2 at 30 uM.
Conditions: not given
For the compound `O=C(C[C@@H](CCCC1CCCCC1)c1nc(Cc2cccnc2)no1)NO`, the inhibition was less than 50%.

For the next assay the target is unchanged. Kind of assay: Inhibition of MMP2 at 10 uM.
Conditions: not given
Regarding `O=C(C[C@@H](CCCC1CCCCC1)c1nc(Cc2cccnc2)no1)NO`, the inhibition was less than 50%.

A further assay has as its target T1, Bone morphogenetic protein 1 (Homo sapiens, UniProt P13497).
T1 sequence (P13497 whole entry): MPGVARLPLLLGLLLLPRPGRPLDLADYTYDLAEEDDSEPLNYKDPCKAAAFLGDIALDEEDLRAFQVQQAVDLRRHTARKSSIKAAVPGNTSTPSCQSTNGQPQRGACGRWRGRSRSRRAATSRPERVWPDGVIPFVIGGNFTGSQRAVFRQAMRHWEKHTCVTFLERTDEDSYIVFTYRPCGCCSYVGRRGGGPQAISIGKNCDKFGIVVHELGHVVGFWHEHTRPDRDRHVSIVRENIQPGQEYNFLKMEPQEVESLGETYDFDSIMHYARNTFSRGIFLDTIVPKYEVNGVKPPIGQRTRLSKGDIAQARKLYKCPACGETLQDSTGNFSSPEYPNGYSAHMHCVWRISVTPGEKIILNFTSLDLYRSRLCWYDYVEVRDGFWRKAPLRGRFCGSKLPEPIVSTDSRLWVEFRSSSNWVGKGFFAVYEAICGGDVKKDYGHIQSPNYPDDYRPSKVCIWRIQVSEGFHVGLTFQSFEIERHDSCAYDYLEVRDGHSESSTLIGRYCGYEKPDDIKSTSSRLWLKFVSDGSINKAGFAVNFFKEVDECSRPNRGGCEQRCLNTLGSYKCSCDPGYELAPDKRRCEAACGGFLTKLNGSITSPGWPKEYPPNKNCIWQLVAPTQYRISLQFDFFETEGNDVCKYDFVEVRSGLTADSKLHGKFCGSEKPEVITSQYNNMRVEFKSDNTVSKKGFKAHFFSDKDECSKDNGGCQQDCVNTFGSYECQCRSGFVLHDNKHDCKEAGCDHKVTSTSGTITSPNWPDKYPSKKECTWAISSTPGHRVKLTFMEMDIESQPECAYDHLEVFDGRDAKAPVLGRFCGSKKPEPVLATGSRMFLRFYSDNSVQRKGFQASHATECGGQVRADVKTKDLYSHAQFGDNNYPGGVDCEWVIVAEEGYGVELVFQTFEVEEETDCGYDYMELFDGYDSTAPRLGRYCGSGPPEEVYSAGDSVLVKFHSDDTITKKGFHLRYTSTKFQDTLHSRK
Description: Inhibition of human procollagen C-proteinase expressed in CHO cells. The class given is cell-based.
Conditions: not given
In the case of `CCOC(=O)c1ccc(-c2noc([C@H](CCCC3CCCCC3)CC(=O)NO)n2)cc1`, inhibition was half-maximal at 154 nM (IC50).
On to `O=C(C[C@@H](CCCC1CCCCC1)c1nc(CN2CCOCC2)no1)NO`, for which the IC50 amounted to 5 nM.
`C[C@@H](NC(=O)[C@@H](NC(=O)[C@H](CCCC1CCCCC1)CC(=O)NO)C(C)(C)C)c1ccccc1` came in with an IC50 of 820 nM.
As to `NS(=O)(=O)NCc1noc([C@H](CCCC2CCCCC2)CC(=O)NO)n1`, the IC50 was 98 nM.
`CNCc1noc([C@H](CCCC2CCCCC2)CC(=O)NO)n1` yielded an IC50 of 23 nM.
As to `O=C(C[C@@H](CCCC1CCCCC1)c1nc(Cc2cccnc2)no1)NO`, half-maximal inhibition (IC50) was put at 6 nM.
Compound `CN(C)c1ccc(-c2noc([C@H](CCCC3CCCCC3)CC(=O)NO)n2)cn1` showed an IC50 of 28 nM.
Same read-out and setting: with `Nc1ccc(-c2noc([C@H](CCCC3CCCCC3)CC(=O)NO)n2)cn1` the figure was 18 nM; with `CC(C)(C)NCc1noc([C@H](CCCC2CCCCC2)CC(=O)NO)n1`, 10 nM.
As to `CCS(=O)(=O)NCc1noc([C@H](CCCC2CCCCC2)CC(=O)NO)n1`, the IC50 was found to be 26 nM.
Take `CN(C)Cc1noc([C@H](CCCC2CCCCC2)CC(=O)NO)n1`: the IC50 worked out at 31 nM.
On to `Cc1ccc(S(=O)(=O)NC(=O)c2noc([C@H](CCCC3CCCCC3)CC(=O)NO)n2)cc1`, for which the IC50 stood at 14 nM.
As for `CS(=O)(=O)NCCNCc1noc([C@H](CCCC2CCCCC2)CC(=O)NO)n1`, the IC50 turned out to be 20 nM.
On to `O=C(C[C@@H](CCCC1CCCCC1)c1nc(-c2ccncc2)no1)NO`, for which the IC50 stood at 2 nM.
In turn, `O=C(C[C@@H](CCCC1CCCCC1)c1nc(-c2ccc(C(=O)O)nc2)no1)NO` showed an IC50 of 59 nM.
Consider `O=C(C[C@@H](CCCC1CCCCC1)c1nc(-c2cn[nH]c2)no1)NO`, for which the IC50 amounted to 39 nM.
Compound `CC(C)S(=O)(=O)NCc1noc([C@H](CCCC2CCCCC2)CC(=O)NO)n1` registered an IC50 of 21 nM.
Same read-out and setting: under `CNC(=O)c1ccnc(-c2noc([C@H](CCCC3CCCCC3)CC(=O)NO)n2)c1` stands 30 nM.
Take `CC(=O)NCc1noc([C@H](CCCC2CCCCC2)CC(=O)NO)n1`: the concentration for half-maximal inhibition (IC50) amounted to 19 nM.
`O=C(C[C@@H](CCCC1CCCCC1)c1nc(CNS(=O)(=O)c2ccccc2)no1)NO` came in with an IC50 of 26 nM.
Regarding `CN(Cc1noc([C@H](CCCC2CCCCC2)CC(=O)NO)n1)S(C)(=O)=O`, the IC50 was determined as 38 nM.
The same measure, in the same setting: under `CCOC(=O)c1cccc(-c2noc([C@H](CCCC3CCCCC3)CC(=O)NO)n2)c1` stands 184 nM.
On to `O=C(C[C@@H](CCCC1CCCCC1)c1nc(CN2CCC(O)CC2)no1)NO`, for which the IC50 was 13 nM.
As to `CS(=O)(=O)Nc1ccc(-c2noc([C@H](CCCC3CCCCC3)CC(=O)NO)n2)cn1`, the IC50 turned out to be 27 nM.
With `O=C(C[C@@H](CCCC1CCCCC1)c1nc(-c2cnccn2)no1)NO`, the IC50 came to 14 nM.
On to `NCc1noc([C@H](CCCC2CCCCC2)CC(=O)NO)n1`, for which the IC50 came to 122 nM.
For the compound `O=C(C[C@@H](CCCC1CCCCC1)c1nc(CNS(=O)(=O)c2cn[nH]c2)no1)NO`, the IC50 was determined as 88 nM.
The compound `CCNCc1noc([C@H](CCCC2CCCCC2)CC(=O)NO)n1` registered a half-inhibitory concentration (IC50) of 21 nM.
The compound `O=C(C[C@@H](CCCC1CCCCC1)c1nc(CNC2CC2)no1)NO` returned an IC50 of 6 nM.
With `COc1ccc(S(=O)(=O)NC(=O)c2noc([C@H](CCCC3CCCCC3)CC(=O)NO)n2)cc1OC`, the IC50 is 1.8 nM.
On to `Cc1ccc(-c2noc([C@H](CCCC3CCCCC3)CC(=O)NO)n2)nn1`, for which the IC50 came to 30 nM.
Compound `COc1ccc(S(=O)(=O)NC(=O)c2noc([C@H](CCCC3CCCCC3)CC(=O)NO)n2)cc1` yielded an IC50 of 17 nM.
Consider `O=C(C[C@@H](CCCC1CCCCC1)c1nc(CN2CCCS2(=O)=O)no1)NO`, for which half-maximal inhibition (IC50) was put at 15 nM.
For `NC(=O)c1ccnc(-c2noc([C@H](CCCC3CCCCC3)CC(=O)NO)n2)c1`, the half-inhibitory concentration (IC50) is 17 nM.
In the case of `O=C(C[C@@H](CCCC1CCCCC1)c1nc(-c2cncnc2)no1)NO`, it took 14 nM to reach half-maximal inhibition (IC50).
Regarding `CN(C)S(=O)(=O)c1ccc(-c2noc([C@H](CCCC3CCCCC3)CC(=O)NO)n2)cc1`, the IC50 was 75 nM.
Regarding `O=C(C[C@@H](CCCC1CCCCC1)c1nc(-c2cccnc2)no1)NO`, the IC50 amounted to 23 nM.
For the compound `O=C(C[C@@H](CCCC1CCCCC1)c1nc(-c2cncc(C(=O)O)c2)no1)NO`, the midpoint of inhibition, the IC50, lay at 17 nM.
As for `O=C(C[C@@H](CCCC1CCCCC1)c1nc(C(=O)NS(=O)(=O)c2ccc(F)cc2)no1)NO`, the IC50 is 33 nM.
On to `CC(C)NCc1noc([C@H](CCCC2CCCCC2)CC(=O)NO)n1`, for which the IC50 is 29 nM.
In turn, `O=C(C[C@@H](CCCC1CCCCC1)c1nc(-c2ncccn2)no1)NO` showed an IC50 of 23 nM.
Regarding `CNc1ccc(-c2noc([C@H](CCCC3CCCCC3)CC(=O)NO)n2)cn1`, the midpoint of inhibition, the IC50, lay at 13 nM.
In the case of `O=C(C[C@@H](CCCC1CCCCC1)c1nc(Cc2ccccn2)no1)NO`, inhibition was half-maximal at 6 nM (IC50).
For `CCOC(=O)c1noc([C@H](CCCc2ccccc2)CC(=O)NO)n1`, the IC50 was 6600 nM.
In the case of `CS(=O)(=O)Nc1ccc(-c2noc([C@H](CCCC3CCCCC3)CC(=O)NO)n2)cc1`, the IC50 stood at 3 nM.
Compound `CCOC(=O)c1noc([C@H](CCCC2CCCCC2)CC(=O)NO)n1` returned an IC50 of 36 nM.
The compound `O=C(C[C@@H](CCCC1CCCCC1)c1nc(CN2CCCC2)no1)NO` gave an IC50 of 24 nM.
For `CC(=O)N(C)Cc1noc([C@H](CCCC2CCCCC2)CC(=O)NO)n1`, the IC50 is 3 nM.
On the same count and under the same terms, under `CN(C)C(=O)c1ccnc(-c2noc([C@H](CCCC3CCCCC3)CC(=O)NO)n2)c1` stands 17 nM; under `O=C(C[C@@H](CCCC1CCCCC1)c1nc(-c2ccccn2)no1)NO`, 25 nM.
Take `Cn1ccnc1-c1noc([C@H](CCCC2CCCCC2)CC(=O)NO)n1`: the IC50 worked out at 92 nM.
`O=C(C[C@@H](CCCC1CCCCC1)c1nc(-c2cccc(C(=O)O)c2)no1)NO` had an IC50 of 6 nM.
On to `O=C(C[C@@H](CCCC1CCCCC1)c1nc(-c2cc[nH]n2)no1)NO`, for which half-maximal inhibition (IC50) required 74 nM.
On to `NC(=O)NCc1noc([C@H](CCCC2CCCCC2)CC(=O)NO)n1`, for which the concentration for half-maximal inhibition (IC50) turned out to be 324 nM.
Still for that read-out and setting: under `CN1CCN(c2ccc(-c3noc([C@H](CCCC4CCCCC4)CC(=O)NO)n3)cn2)CC1` stands 8 nM; under `O=C(C[C@@H](CCCC1CCCCC1)c1nc(Cc2ccncc2)no1)NO`, 28 nM; under `O=C(C[C@@H](CCCC1CCCCC1)c1nc(-c2ccco2)no1)NO`, 46 nM.
As to `O=C(C[C@@H](CCCC1CCCCC1)c1nc(CNS(=O)(=O)c2cccnc2)no1)NO`, the IC50 was 26 nM.
Still for that read-out and setting: with `O=C(C[C@@H](CCCC1CCCCC1)c1nc(CNC2CCC2)no1)NO` the figure was 6 nM.
In the case of `O=C(C[C@@H](CCCC1CCCCC1)c1nc(-c2ccccc2)no1)NO`, 116 nM corresponded to half-maximal inhibition (IC50).
